Assay results: the EternaBench riboswitch data

Test system: MS2 coat protein
Assay: apparent Kd, MS2 coat protein; higher = weaker binding; RNA-MaP array; FMN 200 µM where present
How it was run: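 Designs on Illumina sequencing-chip clusters, transcribed by stalled E. coli RNA polymerase, were exposed to SNAP-549-labelled MS2 coat protein in doubling steps from 0.7 or 1.5 nM up to 3 µM, without and then with constant ligand. The buffer held 100 mM Tris-HCl pH 7.5, 80 mM KCl, 4 mM MgCl2, BSA, DTT, yeast tRNA and Tween-20. Apparent Kd values are medians of filtered per-cluster binding-curve fits to green signal normalised to red-channel RNA signal and control-cluster median Fmax.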

[1] = designed as: ON switch for flavin mononucleotide, no ligand
[2] = ligand present: flavin mononucleotide, designed as: ON switch for flavin mononucleotide
[3] = designed as: OFF switch for flavin mononucleotide, no ligand
[4] = ligand present: flavin mononucleotide, designed as: OFF switch for flavin mononucleotide

Sequence	apparent Kd [1] [nM]	apparent Kd [2] [nM]	apparent Kd [3] [nM]	apparent Kd [4] [nM]
ACCCGACAUGAGGAUCACCCAUGUAAACAAUCAUGAGGAUAUCCGGAGCAAGUGCUCCAGGGAGAAGGCAUAAAAG	76.3	42.2		
AGGAAUUUGUAGAAGGACGACUAUUAAGAUUUCGUAGGAUAUACUAUUUACAUGAGGAUCACCCAUGUUUAAAUGGAACAAUGU			8.06	11.1
CCUAGAUAGGGAGGAUAUCACAACCAUCCCGGCGAUCCAACUACAUGAGGAUCACCCAUGUGGUGUGAGAAGGCCCAGUAAUAG			143	78.6
CUGUUAUAGGUCCAUUUUUACAACAUGAGGAUCACCCAUGUGCAGGAUAUCGUGUUAAUUUUCAUCGAGAAGGGCAUAGUCACG			31.5	61.2
GGACGUGUCGUUUACAUGAGGAUCACCCAUGUCGAUAGACAUGAGGAUAUGGAUCCGAAUCGGAUCCAGAAGGCAUGCACGUCC	260	26.8		
GGACAUGUCGUUUACAUGAGGAUCACCCAUGUCGAUAGACAUGAGGAUAUCGAUACAAAUUGUAUCGAGAAGGCAUGCAUGUCC	91.2	23.5		
UUGUUACAUGAGGAUCACCCAUGUGAGGAUAUGGUUCGGUACUGUCCUGUCGCGUACUCCAGAAGGCACGUGUU			30.8	37.4
CCAUCGUGUGUGAGGAUAUGCUGGUCCUUGGAUCAGCAGAAGGCACAUGAGGAUCACCCAUGUGAAAACGAUGG			17.9	56.4
AGCUGUGGCCGAGGAUAUCUACUAAUCCAAACCGAAAUAUAAUCGGACAUGAGGAUCACCCAUGUAGAGAAGGCGGUCUCAGCA			254	410
CCUUUGAAGAUCCAAAAUUUCGACAUGAGGAUCACCCAUGUGCAGGAUAUCGUGCCAGUGAUGUACGAGAAGGGCAGACUCUGC			132	158
GGAUAACAUGAGGAUCACCCAUGUACAUGGGUACAAGGAUAUGUAAAAUAAAACAAACAAACAGAAGGUGUAAAAA	708	1450		
GCUAUAGAUGUAGGAUAUCAUAUAGAAGCUAUGUGAGAAGGACAUGAGGAUCACCCAUGUCAAUGGAUGGAGCGAAGUUAUGGC			43.4	57.7
AUGGUUCGAUUAGGAUAUUAUAGAUUGAAUAGUAUGAUUUACAUGAGGAUCACCCAUGUUACAUAUAAGAAGGAAUCGAAUCAU			20.1	11.6
GGUGCGUAUGUGAGGAUAUGCUGGUCCUUGGCUCGGCAGAAGGCACAUGAGGAUCACCCAUGUGGUGUCGUGCC			16.9	37.7
AAACAGGAAGGAUAUACAUUAUCGGAUCUUCUGGCAAUGCCACAUGAGGAUCACCCAUGUAGAAGGUCCAAAUU			13.6	22.9
UAACAUACAAAUAUACAUGAGGAUCACCCAUGUUUGUUGGGAAGAAGGGUAACUAUAUUACAUAUACAGGAUAUUUAACAUACU	15.1	11.7		
CUUAUUUUCGAAGGAUAUGGAUACAUGAGGAUCACCCAUGUAUAAAAUGAGAUCUAUUAUAUGAUCCAGAAGGUCGUUGUUUAU			33.4	59.2
GAAUGAAAGCAGAAGGCCGCACAUGAGGAUCACCCAUGUGAAAACAGAUGGAGGAUAUGCGAACGUUCGCUUUGAAAAGUAAAG	13.5	6.35		
AAUGUUGUUGUGAGGAUAUCGUAGUUAUUUUGAAACGAGAAGGCACAUGAGGAUCACCCAUGUUUGUUGAUGGU			22.9	47.9
GCCUCACAUGAGGAUCACCCAUGUCAGGAUAUCUAACGCGAGGUGCAGGCACUUCGUGAGAGAAGGGACGUCAA			20.3	34.4
GCACGGUAAGUGAGGAUAUACCUCUGGAUACAGAGGUAGAAGGCACAUGAGGAUCACCCAUGUCCAAGCCGUGC			23.7	103
GUCGAAGCUGUACCAGUCGACGGUCAGGAUAUACAUGAGGAUCACCCAUGUGCUAUUGAUACUAUGUAGAAGGGACCCACCGCA			10.7	11.2
GCACUUUUAUUUGAACCGAUUCGAACAUGAGGAUCACCCAUGUAGGAUAUGCUAAAAGUUGUGAUGCAGAAGGACAUUAAGUGC			5.94	6.99
CUUAGACAUGAGGAUCACCCAUGUGAGGAUAUGAUGCAGCAGUGGUCUACGCUGUGCAUCAGAAGGCACAUGUG			80.7	14.2
AUCAGCUCGUCAGGAUAUACGUCACUGCGUCAGCAGUGUGGUAAGAUCACAUGAGGAUCACCCAUGUAGAAGGGACGAGCGGAU			14.3	279
GGACAUUUACAGAAGGGCAAGCUCGAAAGAGGAGAAAGAGAACGAGCUUGCAGGAUAUGUUGAACAUGAGGAUCACCCAUGUCU	9.75	7.69		
AAAAGGUCAGGAUAUACAAAAAAAAAAAAAAAAAAAAAAAAGUAGAAGGGACAUGAGGAUCACCCAUGUGAAAA			86.1	74
GGGAUCAUCGGAGGAUAUCAUGUAGAUACAUGAGGAUCACCCAUGUCGAUGGAGACAUCGGAGAUUGAGAAGGCCGAUGAUCCG	741	28.9		

Sequence	apparent Kd [1] [nM]	apparent Kd [2] [nM]	apparent Kd [3] [nM]	apparent Kd [4] [nM]
UGAGCCUCGUGAGGAUAUACAUGAGGAUCACCCAUGUAAUAAAUCCAACGGAGGAAACUCCGAAUGUAGAAGGCACGAGGCUCA			18.1	64.3
UGCCCUCUUAAGGAUAUAUUGGACGAGCGACCAAUAGAAGGUGGGACAUGAGGAUCACCCAUGUGCAGACAUCC			23.2	22.7
CUCAUGAGAGGAUAUACAUGAGGAUCACCCAUGUGGUCAUCUCCUCGGGCUCCAUUACGUAGAAGGCUCAUUUG			41.4	88.4
GGUGUCAUCGAGAAGGCCUCAACAUGAGGAUCACCCAUGUUGUAAUAUGGGAGGAUAUCGAUGAUACAGCUACGUUUCGUAGCU	20.2	5.86		
AGCUAGUGAGGAUAUACGAACAUGUCAAAAGACGUGAAGGGACAUGAGGAUCACCCAUGUAGAAGGCACUAGCA			41.1	139
UUACUUUUACAGAAGGUUUAAUAAUAUAUAAAAGAAGGAUAUGUAACAUGAGGAUCACCCAUGUUUCACCCACAUGAGGAUCAU			11.5	9.79
UGGUACAUGGGAGGAUAUCCUCAUGAGACAUGAGGAUCACCCAUGUAUUAUAAGCCGAAAGGCAAGGAGAAGGCCCAUGUACCU	90.2	19.5		
UUCGGACUAUCAGGAUAUGGUGUAGCCUAGUAAAGGACAUGAGGAUCACCCAUGUACCAUUGGUGCCAGAAGGGAUGAUCCUAC	141	55.3		
ACCGCUCGAGGAUAUACAUGAGGAUCACCCAUGUAACCCAGAAGCAAGGCCUCAGGAUGUAGAAGGCGACGCAA			14	14.2
CGUGUGUCAGGAUAUUAGUAGUGUGUGGAUACAUAUAUUGCUGAGAAGGGACAUGAGGAUCACCCAUGUAUACG			46.9	169
UCCUUGUCCUGAGGAUAUCCGUGGUUACCGAAAGGAGAAGGCAGGACAUGAGGAUCACCCAUGUACCCAGAAAACGUGCAGAGA			59.3	467
GUGUAGUCAGGAUAUACAUGAGGAUCACCCAUGUGAAUAAGAUAGAAUAAGAUAAAGUGUAGAAGGGAUAGUGU			29.6	25.7
GUGGUUGUCGUAGGAUAUGUAGGAUAUUCCUACAUGAGGAUCACCCAUGUUCGCAUGGAAGAAGGACAGAAGGACGAUGACCAG	801	22.7		
UAAACAUGAGGAUCACCCAUGUAAAGAUCGGUAGUAGAGAGUGAGGAUAUACUAAAUUUAAUGGAGUAGAAGGCACUGGGUUCU	44.8	30.9		
GUCAGGUGAGGAUAUACGCGGCUGACGAAACGUUAUACCGAGUAGAAGGCACAUGAGGAUCACCCAUGUUCGGG			109	59.6
UGUGUUAUUGGAGGAUAUCGAUAUCAAACAUGAGGAUCACCCAUGUUGAGGAUCACACAUGUCCAUGAGAAGGCCGACGUAGUG	10.5	10.5		
CAUUUACAGGGAGGAUAUACAUGAGGAUCACCCAUGUCAUCAUAUGAUAUUUCUUUUGUAUGAGUGUAGAAGGCCCAACUACCA			19.2	18.4
AGACCGCUACGCCGGUUUCACGCACAGGAUAUGCGGUUACAUGAGGAUCACCCAUGUGGCCAUGUGCAGAAGGGUGGUUCGUGC	21.2	14.9		
GCGUUCUUGUAGAAGGUACAUAAAAUCUAUUUUUAACACAUGAAACAUGAGGAUCACCCAUGUUGUAAGGAUAUACAUGAACGC	7.03	5.88		
CUGUUAUAGGUCCAGAAUUACAACAUGAGGAUCACCCAUGUGCAGGAUAUCGGGUUGAUAGGCGACGAGAAGGGCAUAGUCACG			76.5	79.2
GCUACUUAUUUUAAUUAUGAUUUACUAGAAGGUAGAUACAUGAGGAUCACCCAUGUUUAGAGUUCUAAGGAUAUAGUUUUUAGC	8.25	7.24		
AUACCACGAGGAUAUCGUCUAUAUUACAUGAGGAUCACCCAUGUUAUAUUUGUAAUGUUUCGAGAAGGCGUGUUUU			15.3	13.3
AAAUGCCUGUCGAUGCUCGACAUGAGGAUCACCCAUGUAUGGCAGGAUAUGCAGAACUGACUCGUGCAGAAGGGCUAUACCUAA			8.06	24.7
UAAACACCCUCAUGUACCUGAGGACAUGAGGAUCACCCAUGUGAGGAUAUAGCCAUUAAAUCUAACUAGAAGGUAUAGGAAAUC			772	612
CGCUAGUCAGGAUAUACGCACAUGUCACCAGACGUGAAGGGACAUGAGGAUCACCCAUGUAGAAGGGACUAGCA			87.9	203
UCAGGAGUCACAGGAUAUCCGGCGUAGCACACAGGAGAAGGGUGAUCACGAGCACAUGAGGAUCACCCAUGUGACAUUUGUGAG	40.4	50.7		
AAAAAACAUGAGGAUCACCCAUGUGAGGAUAUCCUGGUUGAAAAAAAAAAAACAACCAGGAGAAGGCACAAAAA			88.4	132
